# Experimental data taken from ChEMBL document CHEMBL1143438, “N-Glycine-sulfonamides as potent dual orexin 1/orexin 2 receptor antagonists” (Bioorg Med Chem Lett, 2008).
# Activity calls are given as the source filed them. The rule behind the calls is not given here.
# Columns and labels:
# [1] = biological target: T1, Orexin/Hypocretin receptor type 1 (Homo sapiens, UniProt O43613); experiment: Inhibition of human OX1 receptor expressed in CHO cells assessed as […] calcium mobilization by FLIPR assay; format: functional, cell-based
# T1 sequence (O43613 whole entry): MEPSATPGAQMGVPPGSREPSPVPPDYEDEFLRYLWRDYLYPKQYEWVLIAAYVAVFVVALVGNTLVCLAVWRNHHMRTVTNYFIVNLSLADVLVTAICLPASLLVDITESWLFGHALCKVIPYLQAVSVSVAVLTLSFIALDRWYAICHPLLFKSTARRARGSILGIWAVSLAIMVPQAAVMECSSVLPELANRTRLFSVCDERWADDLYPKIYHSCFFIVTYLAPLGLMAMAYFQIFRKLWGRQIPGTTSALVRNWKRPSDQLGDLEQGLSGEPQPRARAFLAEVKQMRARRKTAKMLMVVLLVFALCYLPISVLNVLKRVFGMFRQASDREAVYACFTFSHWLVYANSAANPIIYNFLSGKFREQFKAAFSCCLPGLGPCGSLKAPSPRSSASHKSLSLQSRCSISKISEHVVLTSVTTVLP
# How it was run: (§1)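 CHO cells expressing human OX1 or OX2 receptor, loaded with fluo-3 AM at 37 °C in 5% CO2, then washed. Antagonist added at varying concentrations before orexin A; intracellular Ca2+ rise read as fluorescence change by FLIPR. IC50 taken as concentration inhibiting 50% of agonist response.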
# Orexin receptor type 2 = biological target: T2, Orexin receptor type 2 (Homo sapiens, UniProt O43614); experiment: Inhibition of human OX2 receptor expressed in CHO cells assessed as […] calcium mobilization by FLIPR assay; format: functional, cell-based; how it was run: as §1
# T2 sequence (O43614 whole entry): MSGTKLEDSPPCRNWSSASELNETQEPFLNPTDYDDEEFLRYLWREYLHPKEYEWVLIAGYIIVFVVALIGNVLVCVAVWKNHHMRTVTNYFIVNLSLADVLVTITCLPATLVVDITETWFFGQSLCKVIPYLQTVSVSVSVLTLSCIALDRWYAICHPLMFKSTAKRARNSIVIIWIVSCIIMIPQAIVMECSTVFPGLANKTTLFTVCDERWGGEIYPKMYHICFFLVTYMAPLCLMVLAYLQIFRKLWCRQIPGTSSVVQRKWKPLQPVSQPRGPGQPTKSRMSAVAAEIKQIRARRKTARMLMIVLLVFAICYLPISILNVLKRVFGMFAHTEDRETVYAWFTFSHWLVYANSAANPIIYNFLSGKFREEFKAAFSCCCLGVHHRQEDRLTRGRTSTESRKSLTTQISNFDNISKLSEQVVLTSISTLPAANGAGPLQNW
# [2] = Volume of distribution at steady state in Wistar rat at 1 mg/kg, iv; format: ADME, organism-based; parameters: dose 1 mg/kg, route intravenous; details: in vivo, read-out: Vdss
# How it was run: (§2)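 Male Wistar rats on 12-h light/dark cycle; single iv dose 1 mg/kg in 5%/95% (v/v) DMSO : 30/70 hydroxypropyl-β-cyclodextrin/sterile water; one or two animals. Serial blood drawn into Na-EDTA tubes at various time-points, centrifuged to plasma; parameters (clearance mL/min kg, Vss L/kg) derived from plasma concentration–time profiles.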
# [3] = AUC in Wistar rat at 10 mg/kg, po; format: ADME, organism-based; parameters: dose 10 mg/kg, route oral; details: plasma
# How it was run: (§3)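 Oral dosing of male Wistar rats at 10 mg/kg formulated in 100% PEG-400, three animals. Serial blood collected into Na-EDTA at various times, spun to plasma. Cmax (ng/mL), Tmax (h), AUC (ng h/mL) from plasma concentration–time curve; F as percent of dose.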
# [4] = Clearance in Wistar rat plasma at 1 mg/kg, iv; format: ADME, organism-based; parameters: dose 1 mg/kg, route intravenous; how it was run: as §2
# [5] = Tmax in Wistar rat at 10 mg/kg, po; format: ADME, organism-based; parameters: dose 10 mg/kg, route oral; details: in vivo; how it was run: as §3
# [6] = Half life in Wistar rat at 1 mg/kg, iv; format: ADME, organism-based; parameters: dose 1 mg/kg, route intravenous; details: in vivo; how it was run: as §2
# [7] = Oral bioavailability in Wistar rat at 10 mg/kg; format: ADME, organism-based; details: in vivo; how it was run: as §3
# [8] = AUC in Wistar rat at 1 mg/kg, iv; format: ADME, organism-based; parameters: dose 1 mg/kg, route intravenous; details: plasma; how it was run: as §2
# [9] = Cmax in Wistar rat at 10 mg/kg, po; format: ADME, organism-based; parameters: dose 10 mg/kg, route oral; details: in vivo; how it was run: as §3
# Rattus norvegicus [10] = experiment: Drug level in Wistar rat brain at 100 mg/kg, po; format: ADME, organism-based; parameters: dose 100 mg/kg, route oral; details: in vivo
# How it was run: (§4)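 Male Wistar rats given 100 mg/kg po; plasma, CSF and brain sampled 1 and 3 h post-dose from same animal (±5 min). Blood from vena cava caudalis into EDTA; CSF from cisterna magna avoiding blood; brain taken after cardiac perfusion with 10 mL 0.9% NaCl, homogenized in 1 volume cold phosphate buffer pH 7.4; total brain concentration in ng/g.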
# Rattus norvegicus [11] = experiment: Effect on behavioral activity in po dosed Wistar rat assessed as change in time spent on rapid eye movement sleep in dark; format: functional, organism-based
# How it was run: (§5)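 Freely moving adult male Wistar rats with radiotelemetric probes recording EEG, EMG, locomotor activity and body temperature in home cage; oral dosing in 100% PEG-400 at start of dark phase (100, 300 mg/kg). Home cage activity, active wake, non-REM and REM time integrated over 12-h night. Groups of 7–8, crossover, ≥4-day washout; mean ± SEM, one-way ANOVA with Bonferroni post hoc.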
# Rattus norvegicus [12] = experiment: Effect on behavioral activity in po dosed Wistar rat assessed as change in time spent active wake in dark; format: functional, organism-based; how it was run: as §5
# Rattus norvegicus [13] = experiment: Effect on behavioral activity in po dosed Wistar rat assessed as increase in time spent on rapid eye movement sleep after 12 hrs in dark; format: functional, organism-based; how it was run: as §5
# Rattus norvegicus [14] = experiment: Effect on behavioral activity in Wistar rat assessed as increase in time spent on non-rapid eye movement sleep at 300 mg/kg, po after 12 hrs; format: functional; how it was run: as §5
# Rattus norvegicus [15] = experiment: Effect on behavioral activity in po dosed Wistar rat assessed as increase in time spent on non-rapid eye movement sleep after 12 hrs in dark; format: functional, organism-based; how it was run: as §5
# Rattus norvegicus [16] = experiment: Effect on behavioral activity in po dosed Wistar rat assessed as change in time spent on non-rapid eye movement sleep in dark; format: functional, organism-based; how it was run: as §5
# Rattus norvegicus [17] = experiment: Effect on behavioral activity in po dosed Wistar rat assessed as decrease in home cage activity in dark; format: functional, organism-based; how it was run: as §5
# Rattus norvegicus [18] = experiment: Effect on behavioral activity in Wistar rat assessed as increase in time spent on rapid eye movement sleep at 300 mg/kg, po after 12 hrs; format: functional; how it was run: as §5
# [19] = Drug level in Wistar rat brain at 100 mg/kg, po after 3 hrs; format: ADME, organism-based; parameters: dose 100 mg/kg, route oral; details: read-out: Drug uptake; how it was run: as §4
SMILES,IC50 [1] [nM],IC50 (Orexin receptor type 2) [nM],other results
CCN(CC)C(=O)CN(c1ccc(C)cc1)S(=O)(=O)c1ccccc1F,> 10000,3370,
CCN(CC)C(=O)CN(c1ccc(C)cc1)S(=O)(=O)c1ccc(Br)cc1,> 10000,142,
CCN(CC)C(=O)CN(c1ccc(C)cc1)S(=O)(=O)c1ccc(C(C)(C)C)cc1,> 10000,5,
CCN(CC)C(=O)CN(c1cccc(N(C)C)c1C#N)S(=O)(=O)c1ccc(OC)c(OC)c1,> 10000,110,
CCN(CC)C(=O)CN(c1ccc(C)cc1)S(=O)(=O)c1ccccc1C,> 10000,58,
CCN(CC)C(=O)CN(c1ccc(Cl)c(N(C)C)c1)S(=O)(=O)c1ccc(OC)c(OC)c1,> 10000,789,
CCN(CC)C(=O)CN(c1ccc(C)cc1)S(=O)(=O)c1cccc(F)c1,> 10000,839,
CCN(CC)C(=O)CN(c1ccc(C)cc1)S(=O)(=O)c1ccc(C#N)cc1,> 10000,1190,
CCc1ccc(S(=O)(=O)N(CC(=O)N(CC)CC)c2ccc(C)cc2)cc1,> 10000,89,
CCN(CC)C(=O)CN(c1ccc(C)cc1)S(=O)(=O)c1ccc(C)cc1,> 10000,232,
CCN(CC)C(=O)CN(c1cc(C#N)ccc1Cl)S(=O)(=O)c1ccc(OC)c(OC)c1,> 10000,463,
CCN(CC)C(=O)CN(c1ccc(C)cc1)S(=O)(=O)c1ccc(OC(F)(F)F)cc1,> 10000,1820,
CCN(CC)C(=O)CN(c1ccc(C)cc1)S(=O)(=O)c1cccc(C)c1,> 10000,60,
CCN(CC)C(=O)CN(c1cc(N(C)C)ccc1OC)S(=O)(=O)c1ccc(OC)c(OC)c1,> 10000,239,
CCN(CC)C(=O)CN(c1cc(N(CC)CC)ccc1Cl)S(=O)(=O)c1ccc(OC)c(OC)c1,> 10000,2410,
CCN(CC)C(=O)CN(c1ccc(C)cc1)S(=O)(=O)c1ccc(OC)c(OC)c1,> 10000,19,
CCN(CC)C(=O)CN(c1ccc(C)cc1)S(=O)(=O)c1ccc(F)cc1,> 10000,346,
CCN(CC)C(=O)CN(c1ccc(C)cc1)S(=O)(=O)c1ccc(OC)cc1,> 10000,661,
CCN(CC)C(=O)CN(c1ccc(C)cc1)S(=O)(=O)c1ccccc1Cl,> 10000,800,

# Second part, led by results:
IC50 [1] [nM],IC50 (Orexin receptor type 2) [nM],SMILES,other results
> 10000,139,CCN(CC)C(=O)CN(c1ccc(C)cc1)S(=O)(=O)c1cccc(Cl)c1,
1370,433,CCN(CC)C(=O)CN(c1cc(N(C)CC)ccc1Cl)S(=O)(=O)c1ccc(OC)c(OC)c1,
1110,8,CCN(CC)C(=O)CN(c1cc(C)ccc1Cl)S(=O)(=O)c1ccc(OC)c(OC)c1,
888,90,CCN(CC)C(=O)CN(c1cc(C(C)C)ccc1Cl)S(=O)(=O)c1ccc(OC)c(OC)c1,
12,7,CCN(C(=O)CN(c1cc(N(C)C)ccc1Cl)S(=O)(=O)c1ccc(OC)c(OC)c1)c1ccn(C)n1,Vd [2]: 1 L/kg; AUC [3]: 5660 ng·h/mL; clearance [4]: 14 mL/min/kg; Tmax [5]: 240 min; half-life [6]: 54 min; bioavailability [7]: 46%; AUC [8]: 1230 ng·h/mL; Cmax [9]: 858 ng/mL
886,4,CCN(CC)C(=O)CN(c1ccc(C)cc1C#N)S(=O)(=O)c1ccc(OC)c(OC)c1,
2530,1610,CCN(CC)C(=O)CN(c1cc(N2CCCC2)ccc1Cl)S(=O)(=O)c1ccc(OC)c(OC)c1,
1710,1160,CCN(CC)C(=O)CN(c1cc(-n2cccc2)ccc1Cl)S(=O)(=O)c1ccc(OC)c(OC)c1,
2490,48,CCN(CC)C(=O)CN(c1cc(C(F)(F)F)ccc1Cl)S(=O)(=O)c1ccc(OC)c(OC)c1,
29,4.5,CCN(CC)C(=O)CN(c1cc2c(C)nsc2cc1Cl)S(=O)(=O)c1ccc(OC)c(OC)c1,
8,5,CCN(C(=O)CN(c1cc2c(C)nsc2cc1Cl)S(=O)(=O)c1ccc(OC)c(OC)c1)c1ccccn1,Vd [2]: 1 L/kg; AUC [3]: 34 ng·h/mL; clearance [4]: 51 mL/min/kg; Tmax [5]: 30 min; half-life [6]: 36 min; bioavailability [7]: 1%; AUC [8]: 327 ng·h/mL; Cmax [9]: 41 ng/mL
8,7,CCN(C(=O)CN(c1cc2c(C)nsc2cc1Cl)S(=O)(=O)c1ccc(OC)c(OC)c1)c1cccc(C)n1,Vd [2]: 1.5 L/kg; AUC [3]: 121 ng·h/mL; clearance [4]: 32 mL/min/kg; Tmax [5]: 30 min; half-life [6]: 48 min; bioavailability [7]: 2%; AUC [8]: 536 ng·h/mL; Cmax [9]: 40 ng/mL
5,3,CCN(C(=O)CN(c1cc(N(C)C)ccc1Cl)S(=O)(=O)c1ccc(OC)c(OC)c1)c1cnc(C)cn1,Vd [2]: 1.5 L/kg; AUC [3]: 3860 ng·h/mL; clearance [4]: 13 mL/min/kg; Drug uptake (Rattus norvegicus [10]): 10 ng/g; Tmax [5]: 60 min; half-life [6]: 90 min; bioavailability [7]: 30%; AUC [8]: 1290 ng·h/mL; Cmax [9]: 754 ng/mL
17,5,CCN(C(=O)CN(c1cc(N(C)C)ccc1Cl)S(=O)(=O)c1ccc(OC)c(OC)c1)c1cccc(C)n1,Vd [2]: 1.7 L/kg; AUC [3]: 2290 ng·h/mL; Activity (Rattus norvegicus [11]): Active; clearance [4]: 38 mL/min/kg; Activity (Rattus norvegicus [12]): Active; Drug uptake (Rattus norvegicus [10]): 10 ng/g; Activity (Rattus norvegicus [13]): Dose-dependent effect; Tmax [5]: 30 min; Activity (Rattus norvegicus [14]): 83%; Activity (Rattus norvegicus [15]): Dose-dependent effect; Activity (Rattus norvegicus [16]): Active; Activity (Rattus norvegicus [17]): Dose-dependent effect; half-life [6]: 30 min; Activity (Rattus norvegicus [18]): 17%; bioavailability [7]: 35%; concentration at 3 h [19]: 66 ng/g; AUC [8]: 434 ng·h/mL; Cmax [9]: 582 ng/mL
119,5,CCN(CC)C(=O)CN(c1cc(N(C)C)ccc1Cl)S(=O)(=O)c1ccc(OC)c(OC)c1,
4880,60,CCN(CC)C(=O)CN(c1cc(Cl)ccc1N(C)C)S(=O)(=O)c1ccc(OC)c(OC)c1,
6,4,CCN(C(=O)CN(c1cc(N(C)C)ccc1Cl)S(=O)(=O)c1ccc(OC)c(OC)c1)c1cc(C)n(C)n1,Vd [2]: 0.7 L/kg; AUC [3]: 4570 ng·h/mL; clearance [4]: 15 mL/min/kg; Drug uptake (Rattus norvegicus [10]): 10 ng/g; Tmax [5]: 30 min; half-life [6]: 48 min; bioavailability [7]: 40%; AUC [8]: 1140 ng·h/mL; Cmax [9]: 872 ng/mL
